Reference: ChEMBL document CHEMBL6078676, “In Vitro and In Vivo Leishmanicidal Activity of Beauvericin” (J Nat Prod, 2024)
Values after ≈ are worked out from the molar mass of the structure shown. Active and inactive are the calls of the source. The rule behind the calls is not given here.

Assays:
Leishmania amazonensis [1] = assay: Antileishmanial activity against Leishmania amazonensis assessed as reduction in parasite proliferation at 50 microg/ml incubated for 72 hrs; format: functional; parameters: scale not given: the % may be the effect or the level left; settings: dose 50 µg/ml
Leishmania amazonensis [2] = assay: Antileishmanial activity against Leishmania amazonensis assessed as reduction in parasite proliferation incubated for 72 hrs; format: functional, organism-based
Leishmania braziliensis [3] = assay: Induction of membrane morphological changes in Leishmania braziliensis MHOM/BR/91/H3227 assessed as appearance of leaf-like promastigotes at 1.2 to 9.6 uM incubated for 24 hrs by optical microscopic analysis; format: functional, organism-based; settings: dose 1.2-9.6 µM
[4] = Selectivity index, ratio of CC50 for cytotoxicity against mouse BMDM cells assessed as cell viability to EC50 for antileishmanial activity against Leishmania braziliensis MHOM/BR/91/H3227 intracellular amastigote assessed as parasite killing; format: toxicity, cell-based; settings: read-out: Ratio CC50/EC50
In short: (§1)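 Ratio of 24 h MTT CC50 in BALB/c BMDM to Leishmania EC50.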

Leishmania amazonensis [5] = assay: Induction of membrane morphological changes in Leishmania amazonensis IFLA/BR/67/PH8 promastigote assessed as shortening of cell body at 2.4 to 9.6 uM incubated for 24 hrs by optical microscopic analysis; format: functional, organism-based; settings: dose 2.4-9.6 µM
Leishmania amazonensis [6] = assay: Induction of membrane morphological changes in Leishmania amazonensis IFLA/BR/1967/PH8 promastigote upto 1.2 uM incubated for 24 hrs by optical microscopic analysis; format: functional, organism-based
Leishmania amazonensis [7] = assay: Antileishmanial activity against Leishmania amazonensis IFLA/BR/67/PH8 intracellular amastigote assessed as parasite killing incubated for 24 hrs; format: functional, organism-based; settings: IFLA/BR/67/PH8, 24 h
Leishmania amazonensis [8] = assay: Induction of membrane morphological changes in Leishmania amazonensis IFLA/BR/67/PH8 promastigote assessed as aberrant nuclei 2.4 to 9.6 uM incubated for 24 hrs by optical microscopic analysis; format: functional, organism-based; settings: dose 2.4-9.6 µM
Leishmania amazonensis [9] = assay: Induction of membrane morphological changes in Leishmania amazonensis IFLA/BR/67/PH8 promastigote assessed as rounding of cell body at 2.4 to 9.6 uM incubated for 24 hrs by optical microscopic analysis; format: functional, organism-based; settings: dose 2.4-9.6 µM
[10] = Selectivity index, ratio of CC50 for cytotoxicity against mouse BMDM cells assessed as cell viability to EC50 for antileishmanial activity against Leishmania braziliensis MHOM/BR/91/H3227 promastigote assessed as parasite killing; format: toxicity, cell-based; settings: read-out: Ratio CC50/EC50; in short: as §1
Leishmania braziliensis [11] = assay: Antileishmanial activity against Leishmania braziliensis MHOM/BR/91/H3227 intracellular amastigote assessed as parasite killing incubated for 24 hrs; format: functional, organism-based; settings: MHOM/BR/91/H3227, 24 h
[12] = Cytotoxicity against mouse BMDM cells assessed as cell viability at 1.6 uM incubated for 24 hrs by MTT assay; format: toxicity, cell-based
Leishmania braziliensis [13] = assay: Antileishmanial activity against Leishmania braziliensis MHOM/BR/91/H3227 promastigote assessed as parasite killing incubated for 24 hrs; format: functional, organism-based; settings: MHOM/BR/91/H3227, 24 h
In short: (§2)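 Axenic parasites (5 × 10^6/well) were exposed for 24 h to increasing concentrations of compound dissolved in DMSO. MTT (5 mg/mL) was added for 3 h and the reaction stopped with 20% SDS. Formazan was read at 600 nm against a 650 nm reference to give EC50. Leishmania grew in supplemented M199 pH 7.4 at 25 °C; T. cruzi Y epimastigotes grew in LIT with 10% FBS at 28 °C.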

Leishmania braziliensis [14] = assay: Induction of membrane morphological changes in Leishmania braziliensis MHOM/BR/91/H3227 assessed as appearance of slender cell bodies at 1.2 to 9.6 uM incubated for 24 hrs by optical microscopic analysis; format: functional, organism-based; settings: dose 1.2-9.6 µM
Trypanosoma cruzi = assay: Antitrypanosomal activity against Trypanosoma cruzi Y epimastigote assessed as parasite killing incubated for 24 hrs; format: functional, organism-based; in short: as §2
Cell membrane = assay: Induction of cell membrane permeabilization in Leishmania amazonensis IFLA/BR/67/PH8 promastigotes incubated for 24 hrs; format: subcellular
In short: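 Promastigotes were incubated 24 h with 1.0 μM. Membrane permeability was measured by ethidium bromide fluorescence against untreated cells.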

[15] = Selectivity index, ratio of CC50 for cytotoxicity against mouse BMDM cells assessed as cell viability to EC50 for antileishmanial activity against Leishmania amazonensis IFLA/BR/67/PH8 intracellular amastigote; format: toxicity, cell-based; settings: read-out: Ratio CC50/EC50; in short: as §1
Leishmania amazonensis [16] = assay: Antileishmanial activity against Leishmania amazonensis IFLA/BR/67/PH8 promastigote assessed as parasite killing incubated for 24 hrs; format: functional, organism-based; settings: IFLA/BR/67/PH8, 24 h; in short: as §2
[17] = Selectivity index, ratio of CC50 for cytotoxicity against mouse L929 cells assessed as cell viability to EC50 for antitrypanosomal activity against Trypanosoma cruzi Y epimastigote assessed as parasite killing; format: toxicity, cell-based; settings: read-out: Ratio CC50/EC50
In short: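 Ratio of 24 h MTT CC50 in L929 fibroblasts to T. cruzi Y epimastigote EC50.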

Leishmania amazonensis [18] = assay: Induction of membrane morphological changes in Leishmania amazonensis IFLA/BR/67/PH8 promastigote assessed as cell debris formation 2.4 to 9.6 uM incubated for 24 hrs by optical microscopic analysis; format: functional, organism-based; settings: dose 2.4-9.6 µM
Leishmania amazonensis [19] = assay: Antileishmanial activity against Leishmania amazonensis IFLA/BR/67/PH8 amastigotes infected in mouse BMDM cells assessed as reduction in infectivity index at 1.6 uM pre-infected in cells for 24 hrs followed by compound addition and measured after 48 hrs; format: functional; parameters: scale not given: the % may be the effect or the level left
In short: (§3)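 BALB/c BMDM (4 × 10^5) on coverslips were infected with stationary-phase L. amazonensis promastigotes, MOI 5, for 24 h at 34 °C, 5% CO2. After a PBS wash, cells received fresh RPMI with 0.4–1.6 μM. Incubation ran 24 h, 48 h, or 24 + 24 h with fresh medium. Cells were MeOH-fixed and stained; ≥300 cells were counted for infection rate, amastigotes/100 macrophages, and their product, relative to untreated. Two independent assays in triplicate.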

Leishmania braziliensis [20] = assay: Induction of membrane morphological changes in Leishmania braziliensis MHOM/BR/91/H3227 assessed as appearance of sperm-like structure at 1.2 to 9.6 uM incubated for 24 hrs by optical microscopic analysis; format: functional, organism-based; settings: dose 1.2-9.6 µM
MDA-MB-231 = assay: Inhibition of cell migration in human MDA-MB-231 cells; format: functional, cell-based
PC-3 = assay: Inhibition of cell migration in human PC-3 cells; format: functional, cell-based
Leishmania amazonensis [21] = assay: Antileishmanial activity against Leishmania amazonensis IFLA/BR/67/PH8 amastigotes infected in mouse BMDM cells assessed as inhibition of parasite growth upto 1.6 uM pre-infected in cells for 24 hrs followed by compound addition and measured after 48 hrs by cell imaging analysis; format: functional, organism-based; in short: as §3
[22] = Cytotoxicity against mouse BMDM cells assessed as cell viability incubated for 24 hrs by MTT assay; format: toxicity, cell-based
In short: (§4)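 MTT viability after 24 h exposure to increasing concentrations (DMSO solution) gave CC50. BMDM (4 × 10^5/well) were differentiated for 7 days from female BALB/c marrow in RPMI with 20% FBS and 30% L929 supernatant. L929 fibroblasts (5 × 10^4/well) were in supplemented RPMI. Both were held at 37 °C, 5% CO2. Read at 600/650 nm after 3 h MTT and SDS stop.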

[23] = Cytotoxicity against mouse L929 cells assessed as cell viability measured for 24 hrs by MTT assay; format: toxicity, cell-based; in short: as §4
HaCaT = assay: Antiproliferative activity against human HaCaT cells assessed as inhibition of cell proliferation incubated for 72 hrs by MTT assay; format: functional, cell-based
Leishmania amazonensis [24] = assay: Antileishmanial activity against Leishmania amazonensis IFLA/BR/67/PH8 amastigotes infected in female BALB/c mouse assessed as reduction in mean lesion at 5 mg/kg, topically administered for 32 days and measured after 8 to 13 week; settings: route topical, time 8-13 weeks
[25] = Selectivity index, ratio of CC50 for cytotoxicity against mouse BMDM cells assessed as cell viability to EC50 for antileishmanial activity against Leishmania amazonensis IFLA/BR/67/PH8 promastigote assessed as parasite killing; format: toxicity, cell-based; settings: read-out: Ratio CC50/EC50; in short: as §1
Leishmania braziliensis [26] = assay: Antileishmanial activity against Leishmania braziliensis MHOM/BR/91/H3227 intracellular amastigotes infected in mouse BMDM cells assessed as reduction in infectivity index at 1.6 uM pre-infected in cells for 24 hrs followed by compound addition and measured after 48 hrs by cell imaging analysis; format: functional; parameters: scale not given: the % may be the effect or the level left
In short: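 BMDM infected with stationary-phase L. braziliensis promastigotes, MOI 10, for 24 h at 34 °C, 5% CO2. After washing, cells were given 0.4–1.6 μM in fresh RPMI for 48 h. MeOH fixation and staining, then ≥300 host cells counted. Infectivity index (infection rate × amastigotes per 100 macrophages) expressed relative to untreated; two independent assays in triplicate.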

Leishmania amazonensis [27] = assay: Antileishmanial activity against Leishmania amazonensis IFLA/BR/67/PH8 amastigotes infected in female BALB/c mouse assessed as reduction in parasite burden at 5 to 10 mg/kg, ip administered for 15 days; format: functional, organism-based; settings: dose 5-10 mg/kg, time 15.0 day
In short: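 Female BALB/c mice (35 days old) were infected at the tail base with ~1 × 10^6 stationary-phase L. amazonensis promastigotes. Treatment was 5 or 10 mg/kg/day ip in 150 μL DMSO/0.9% NaCl (1:9), daily for 15 days from week 7 to week 9; vehicle controls, 5 per group. Lesion parasite load was measured by limiting dilution in M199 with wells read after 7 days.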

Leishmania amazonensis [28] = assay: Antileishmanial activity against Leishmania amazonensis IFLA/BR/67/PH8 amastigotes infected in mouse BMDM cells at 1.6 uM pre-infected in cells for 24 hrs followed by compound addition and measured after 48 hrs; format: functional, organism-based; in short: as §3
Leishmania amazonensis [29] = assay: Antileishmanial activity against Leishmania amazonensis IFLA/BR/67/PH8 amastigotes infected in female BALB/c mouse assessed as total ulcerated area by measuring delay in ulcer progression at 5 mg/kg, topically administered for 32 days and measured after 8 to 13 week; settings: route topical, time 8-13 weeks

SMILES: O=c1cc(CO)occ1O [KOJIC ACID]
- Activity (Leishmania amazonensis [1]): 79%
- EC50 (Leishmania amazonensis [2]): 27.8 µg/mL (≈ 196 µM)

SMILES: CC(C)[C@H]1OC(=O)[C@H](Cc2ccccc2)N(C)C(=O)[C@@H](C(C)C)OC(=O)[C@H](Cc2ccccc2)N(C)C(=O)[C@@H](C(C)C)OC(=O)[C@H](Cc2ccccc2)N(C)C1=O
- Activity (Leishmania braziliensis [3]): Active
- selectivity ratio [4]: 29.7
- Activity (Leishmania amazonensis [5]): Active
- Activity (Leishmania amazonensis [6]): Active
- EC50 (Leishmania amazonensis [7]): 800 nM
- Activity (Leishmania amazonensis [8]): Active
- Activity (Leishmania amazonensis [9]): Active
- selectivity ratio [10]: 19.8
- EC50 (Leishmania braziliensis [11]): 600 nM
- Activity [12]: Non-toxic
- EC50 (Leishmania braziliensis [13]): 900 nM
- Activity (Leishmania braziliensis [14]): Active
- EC50 (Trypanosoma cruzi): 3400 nM
- Activity (Cell membrane): Active
- selectivity ratio [15]: 22.3
- EC50 (Leishmania amazonensis [16]): 1200 nM
- selectivity ratio [17]: 13.4
- Activity (Leishmania amazonensis [18]): Active
- Activity (Leishmania amazonensis [19]): 95%
- Activity (Leishmania braziliensis [20]): Active
- inhibition (MDA-MB-231): Active
- inhibition (PC-3): Active
- Activity (Leishmania amazonensis [21]): Active
- CC50 at 24 h [22]: 17800 nM
- CC50 at 24 h [23]: 45500 nM
- IC50 (HaCaT): 3900 nM
- Activity (Leishmania amazonensis [24]): inactive
- selectivity ratio [25]: 14.8
- Activity (Leishmania braziliensis [26]): 89%
- Activity (Leishmania amazonensis [27]): Active
- Activity (Leishmania amazonensis [28]): Active
- Activity (Leishmania amazonensis [29]): Active

SMILES: C[C@@H]1[C@H](O)[C@@H](C)/C=C/C=C/C=C/C=C/C=C/C=C/C=C/[C@H](O[C@@H]2O[C@H](C)[C@@H](O)[C@H](N)[C@@H]2O)C[C@@H]2O[C@](O)(C[C@@H](O)C[C@@H](O)[C@H](O)CC[C@@H](O)C[C@@H](O)CC(=O)O[C@H]1C)C[C@H](O)[C@H]2C(=O)O [AMPHOTERICIN B]
- EC50 (Leishmania amazonensis [7]): 200 nM
- EC50 (Leishmania braziliensis [11]): 200 nM
- EC50 (Leishmania braziliensis [13]): 200 nM
- EC50 (Trypanosoma cruzi): 2230 nM
- EC50 (Leishmania amazonensis [16]): 200 nM
